Experiment [1] can be described thus: Activity at beta-galactosidase in Bacillus subtilis. Put shortly:
(§1)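 B. subtilis tester strain carrying an srfA-lacZ fusion that responds to added pheromone. Overnight culture diluted 100-fold, added to sample solution, incubated 37 °C, 5 h, 150 rpm. β-Galactosidase measured with o-nitrophenyl-β-D-galactopyranoside at 30 °C, read at 420 nm. Analogs tested at concentrations up to 300 nM.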

A further experiment concerns Bacillus subtilis. Description: Activity at beta-galactosidase in Bacillus subtilis relative to ComXRO-E-2. The arrangement: concentration or dose not given beside the values. Put shortly: as §1

Data on 15 compounds can be found in ChEMBL document CHEMBL1139111, “Structure-activity relationship studies on quorum sensing ComX(RO-E-2) pheromone” (Bioorg Med Chem Lett, 2007).

*1 amine or outer side, *2 acyl side, *3 side chain or, on linkers, in order; H or OH if unused. Where a SMILES comes first, the peptide text is derived from it. [ ]: non-standard residue; d: D form. X1 = CC(C)=CCC/C(C)=C\C[C@@]12c3ccccc3N[C@@H]1N([*:1])C[C@@H]2C(=O)[*:2]

For `CC[C@H](C)[C@H](N)C(=O)N[C@@H](Cc1ccccc1)C(=O)N1C[C@H](C(=O)N[C@@H](CCC(=O)O)C(=O)O)[C@]2(C/C=C(/C)CCC=C(C)C)c3ccccc3N[C@H]12`, the EC50 – broadly, the concentration at which the effect is half-maximal – in experiment [1] is 20 nM. Besides, the Activity with Bacillus subtilis was found to be 80%.

For the compound `CC[C@H](C)[C@H](NC(=O)[C@@H](C)N)C(=O)N[C@@H](Cc1ccccc1)C(=O)N1C[C@H](C(=O)N[C@@H](CCC(=O)O)C(=O)N[C@@H](CCC(N)=O)C(=O)O)[C@]2(C/C=C(/C)CCC=C(C)C)c3ccccc3N[C@H]12`, the response in experiment [1] was half-maximal at 3 nM (EC50). Moreover, in the experiment with Bacillus subtilis, the Activity is 100%.

Take `CC(C)=CCC/C(C)=C\C[C@@]12c3ccccc3N[C@@H]1NC[C@@H]2C(=O)N[C@@H](CCC(=O)O)C(=O)N[C@@H](CCC(N)=O)C(=O)O`: the EC50 in experiment [1] is greater than 300 nM. The compound also returned an Activity in the experiment on Bacillus subtilis of 15%.

Take `CC[C@H](C)[C@H](N)C(=O)N[C@@H](Cc1ccccc1)C(=O)N1C[C@H](C(=O)O)[C@]2(C/C=C(/C)CCC=C(C)C)c3ccccc3N[C@H]12`: the EC50 in experiment [1] is 160 nM. The compound also gave an Activity in the experiment on Bacillus subtilis of 55%.

Compound `CC(C)=CCC/C(C)=C\C[C@@]12c3ccccc3N[C@@H]1N(C(=O)[C@@H](N)Cc1ccccc1)C[C@@H]2C(=O)N[C@@H](CCC(=O)O)C(=O)N[C@@H](CCC(N)=O)C(=O)O` came in with an EC50 in experiment [1] of 8 nM. The compound further yielded an Activity in the experiment on Bacillus subtilis of 70%.

As to `CC(C)=CCC/C(C)=C\C[C@@]12c3ccccc3N[C@@H]1N(C(=O)[C@@H](N)Cc1ccccc1)C[C@@H]2C(=O)N[C@@H](CCC(=O)O)C(=O)O`, the concentration for a half-maximal effect (EC50) in experiment [1] turned out to be 20 nM. In addition, the Activity in the experiment with Bacillus subtilis came out at 60%.

For the compound `CC[C@H](C)[C@H](NC(=O)CN)C(=O)N[C@@H](Cc1ccccc1)C(=O)N1C[C@H](C(=O)O)[C@]2(C/C=C(/C)CCC=C(C)C)c3ccccc3N[C@H]12`, the EC50 in experiment [1] stood at 130 nM. Moreover, the Activity in the experiment with Bacillus subtilis is 60%.

The compound `CC[C@H](C)[C@H](NC(=O)CNC(=O)[C@H](C)N)C(=O)N[C@@H](Cc1ccccc1)C(=O)N1C[C@H](C(=O)N[C@@H](CCC(=O)O)C(=O)N[C@@H](CCC(N)=O)C(=O)O)[C@]2(C/C=C(/C)CCC=C(C)C)c3ccccc3N[C@H]12` (H-AGIF[X1]EQ-OH) registered a concentration giving a half-maximal response (EC50) in experiment [1] of 1 nM. The same compound showed an Activity in the experiment with Bacillus subtilis of 100%.

Consider `CC(C)=CCC/C(C)=C\C[C@@]12c3ccccc3N[C@@H]1N(C(=O)[C@H](Cc1ccccc1)NC(=O)[C@H](C)NC(=O)CN)C[C@@H]2C(=O)N[C@@H](CCC(=O)O)C(=O)N[C@@H](CCC(N)=O)C(=O)O` (H-GAF[X1]EQ-OH), for which, in experiment [1], the EC50 was 10 nM. In addition, in the experiment with Bacillus subtilis, the Activity amounted to 95%.

In turn, `CC[C@H](C)[C@H](NC(=O)CN)C(=O)N[C@@H](C)C(=O)N1C[C@H](C(=O)N[C@@H](CCC(=O)O)C(=O)N[C@@H](CCC(N)=O)C(=O)O)[C@]2(C/C=C(/C)CCC=C(C)C)c3ccccc3N[C@H]12` (H-GIA[X1]EQ-OH) yielded an EC50 in experiment [1] of 20 nM. The compound also had an Activity with Bacillus subtilis of 90%.

With `CC[C@H](C)[C@H](NC(=O)CN)C(=O)N[C@@H](Cc1ccccc1)C(=O)N1C[C@H](C(=O)N[C@@H](C)C(=O)N[C@@H](CCC(N)=O)C(=O)O)[C@]2(C/C=C(/C)CCC=C(C)C)c3ccccc3N[C@H]12` (H-GIF[X1]AQ-OH), in experiment [1], the response was half-maximal at 3 nM (EC50). Besides, in the experiment with Bacillus subtilis, the Activity stood at 100%.

With `CC[C@H](C)[C@H](NC(=O)CN)C(=O)N[C@@H](Cc1ccccc1)C(=O)N1C[C@H](C(=O)N[C@@H](CCC(=O)O)C(=O)O)[C@]2(C/C=C(/C)CCC=C(C)C)c3ccccc3N[C@H]12` (H-GIF[X1]E-OH), in experiment [1], the EC50 stood at 20 nM. In the experiment with Bacillus subtilis, this compound showed an Activity of 80%.

In experiment [1], `CC[C@H](C)[C@H](NC(=O)CN)C(=O)N[C@@H](Cc1ccccc1)C(=O)N1C[C@H](C(=O)N[C@@H](CCC(=O)O)C(=O)N[C@@H](C)C(=O)O)[C@]2(C/C=C(/C)CCC=C(C)C)c3ccccc3N[C@H]12` (H-GIF[X1]EA-OH) displayed an EC50 of 20 nM. In the experiment with Bacillus subtilis, the Activity came to 95%.

In turn, `CC[C@H](C)[C@H](NC(=O)CN)C(=O)N[C@@H](Cc1ccccc1)C(=O)N1C[C@H](C(=O)N[C@@H](CCC(=O)O)C(=O)N[C@@H](CCC(N)=O)C(=O)O)[C@]2(C/C=C(/C)CCC=C(C)C)c3ccccc3N[C@H]12` (H-GIF[X1]EQ-OH) yielded an EC50 in experiment [1] of 1 nM. Moreover, in the experiment on Bacillus subtilis, the Activity is 100%.

The compound `CC[C@H](C)[C@H](N)C(=O)N[C@@H](Cc1ccccc1)C(=O)N1C[C@H](C(=O)N[C@@H](CCC(=O)O)C(=O)N[C@@H](CCC(N)=O)C(=O)O)[C@]2(C/C=C(/C)CCC=C(C)C)c3ccccc3N[C@H]12` (H-IF[X1]EQ-OH) yielded an EC50 in experiment [1] of 6 nM. Besides, in the experiment with Bacillus subtilis, the Activity was 100%.
